Experimental data from ChEMBL document CHEMBL1641453, “Synthesis and evaluation of β-carboline derivatives as potential monoamine oxidase inhibitors” (Bioorg Med Chem, 2011).

What was measured:
[1] = molecular target: T1, Amine oxidase [flavin-containing] A (Homo sapiens, UniProt P21397); assay: Inhibition of human recombinant MAO-A expressed in baculovirus-infected insect cells after 1 hr by two-step bioluminescent assay
T1 sequence (P21397 whole entry): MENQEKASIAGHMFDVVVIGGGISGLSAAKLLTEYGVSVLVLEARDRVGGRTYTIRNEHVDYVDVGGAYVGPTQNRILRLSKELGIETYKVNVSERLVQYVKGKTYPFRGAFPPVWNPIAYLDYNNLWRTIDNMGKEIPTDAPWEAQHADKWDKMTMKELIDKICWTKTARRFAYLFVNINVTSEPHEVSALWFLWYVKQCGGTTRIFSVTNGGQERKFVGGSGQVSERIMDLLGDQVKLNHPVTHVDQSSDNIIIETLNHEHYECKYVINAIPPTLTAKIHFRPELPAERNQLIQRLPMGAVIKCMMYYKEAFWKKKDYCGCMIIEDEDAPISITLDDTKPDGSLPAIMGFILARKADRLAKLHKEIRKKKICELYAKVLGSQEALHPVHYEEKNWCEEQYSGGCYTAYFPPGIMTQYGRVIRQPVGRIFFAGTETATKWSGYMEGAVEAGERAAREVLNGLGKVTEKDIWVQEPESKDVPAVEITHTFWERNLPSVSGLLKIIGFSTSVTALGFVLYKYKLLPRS

[2] = molecular target: T2, Amine oxidase [flavin-containing] B (Homo sapiens, UniProt P27338); assay: (§1) Inhibition of human recombinant MAO-B expressed in baculovirus-infected insect cells at 1 uM after 1 hr by two-step bioluminescent assay; details: 1 h, 1 µM
T2 sequence (P27338 whole entry): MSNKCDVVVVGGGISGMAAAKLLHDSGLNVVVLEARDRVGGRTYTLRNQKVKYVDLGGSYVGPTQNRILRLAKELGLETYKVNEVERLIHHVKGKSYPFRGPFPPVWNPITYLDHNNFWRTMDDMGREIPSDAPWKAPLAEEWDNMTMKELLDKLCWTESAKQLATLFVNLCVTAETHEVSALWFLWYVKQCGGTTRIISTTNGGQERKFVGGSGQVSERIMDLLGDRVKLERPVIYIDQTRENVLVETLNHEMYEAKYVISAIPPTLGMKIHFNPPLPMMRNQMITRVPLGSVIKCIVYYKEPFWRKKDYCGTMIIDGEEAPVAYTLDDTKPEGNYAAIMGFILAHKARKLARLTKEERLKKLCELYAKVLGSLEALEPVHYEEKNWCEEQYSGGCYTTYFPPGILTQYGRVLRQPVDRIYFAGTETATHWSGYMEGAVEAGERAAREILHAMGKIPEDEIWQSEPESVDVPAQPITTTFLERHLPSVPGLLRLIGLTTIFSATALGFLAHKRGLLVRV
Method in brief: (§2)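 Recombinant human MAO-B from baculovirus-infected insect cell microsomes (0.5 U/mg final) preincubated 2 min 30 s with compound, then luminogenic substrate at 15 µM final, 1 h at 37 °C. Luciferin detection reagent stops the reaction and luminescence is read after 20 min. Hepes 100 mM pH 7.5, 5% glycerol, 12.5% DMSO. Tested in triplicate; % inhibition from signal relative to no-compound control.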

[3] = molecular target: T3, MAO-B (amine oxidase [flavin-containing] B) (Homo sapiens, UniProt P27338); assay: as §1; method in brief: as §2
T3 sequence (P27338 whole entry): T2 sequence (P27338 whole entry)

[4] = molecular target: T2, Amine oxidase [flavin-containing] B; assay: Inhibition of human recombinant MAO-B expressed in baculovirus-infected insect cells after 1 hr by two-step bioluminescent assay
Method in brief: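 Recombinant human MAO-B microsomes from baculovirus-infected insect cells, 0.5 U/mg final. Enzyme preincubated with compound 2 min 30 s at 37 °C, then luminogenic luciferin-derivative substrate added (15 µM final). Luciferin detection reagent stops the reaction; luminescence read 20 min later. Buffer 100 mM Hepes pH 7.5 with 5% glycerol, DMSO 12.5% final. Screened at 10 and 1 µM in triplicate; IC50 from sigmoidal fit.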

Cc1nccc2c1[nH]c1cc(OCCO)ccc12
Ki [1]: 28.4 nM | inhibition (INH) [2]: Not Active

C=CCOc1ccc2c(c1)[nH]c1c(C)nccc12
Ki [1]: 5 nM | inhibition (INH) [2]: Not Active

Cc1nccc2c1[nH]c1cc(OCC(C)C)ccc12
Ki [1]: 3.9 nM | inhibition at 1 h, 1 µM [3]: 14%

COCCOc1ccc2c(c1)[nH]c1c(C)nccc12
Ki [1]: 29.5 nM | inhibition (INH) [2]: Not Active

Cc1nccc2c1[nH]c1cc(OCCCC(F)(F)F)ccc12
Ki [1]: 3.6 nM | inhibition at 1 h, 1 µM [3]: 24%

Cc1nccc2c1[nH]c1cc(OCC3CCCCC3)ccc12
Ki [1]: 4.3 nM | Ki [4]: 222 nM

Cc1nccc2c1[nH]c1cc(OCc3ccccc3)ccc12
Ki [1]: 12.6 nM | inhibition at 1 h, 1 µM [3]: 42%

Cc1nccc2c1[nH]c1cc(OCCc3ccccc3)ccc12
Ki [1]: 5 nM | inhibition at 1 h, 1 µM [3]: 39%

Cc1nccc2c1[nH]c1cc(OCc3ccccn3)ccc12
Ki [1]: 500 nM | inhibition (INH) [2]: Not Active

Cc1nccc2c1[nH]c1cc(OCc3cccnc3)ccc12
Ki [1]: 24.9 nM | inhibition (INH) [2]: Not Active

Cc1nccc2c1[nH]c1cc(OCc3ccncc3)ccc12
Ki [1]: 35.4 nM | inhibition (INH) [2]: Not Active

Cc1nccc2c1[nH]c1cc(OCc3ccc4ccccc4c3)ccc12
Ki [1]: 100 nM | inhibition (INH) [2]: Not Active

Cc1nccc2c1[nH]c1cc(OCCN(C)C)ccc12
Ki [1]: 1020 nM | inhibition (INH) [2]: Not Active

Cc1nccc2c1[nH]c1cc(OCCCN(C)C)ccc12
Ki [1]: 684 nM | inhibition (INH) [2]: Not Active

Cc1nccc2c1[nH]c1cc(OCCN3CCOCC3)ccc12
Ki [1]: 256 nM | inhibition (INH) [2]: Not Active

COc1ccc2c(c1)[nH]c1c(C)nccc12 [HARMINE]
Ki [4]: 121000 nM
